From PubChem BioAssay
Sampled rows, rich in hits. Any-hit rate of the full collection: about 2.3%.
Cneo AK release: causes C. neoformans cell lysis. adenylate kinase release luminescence, 4 h; normalised: neutral wells 0, clomiphene wells 100. lysis activity, % at 15 µM. hit rate 0.2% among 360,000. AID 651654;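 active means mean lysis activity across replicates of at least 80%, whatever share of replicates individually reach that level; inactive means mean lysis activity below 80%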
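Assay system: log-phase C. neoformans yeast / Quantity: yeast cell density of 5 × 10^6 cells/mL / Medium: fresh YPD growth medium / Compound: single dose / Timing: static 4 h at 37 °C with compound, 1 h detection / Measured by: adenylate kinase release luminescence / Read-out: lysis from increased AK signal / Benchmarks: Clomiphene as positive lysis control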
Statin myotox sup: protects C2C12 myotubes from simvastatin toxicity | ATP luminescence, 48 h; scaled: DMSO 0, geranylgeraniol control 100 | rescue of ATP level, % at 7.49 µM | hit rate 0.78% among 330,000 | AID 602340;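 active means mean ATP rescue above about 67%, or every replicate alone reaching that limit, limit read from the data, passing the limit was not always enough; inconclusive means no clear call, values can overlap the other calls; inactive means mean under the limit and some replicate under it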;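 further: myotubes were challenged with 10 µM simvastatin during compound exposure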
ERp5 inh: inhibitors of human ERp5 | Q15084 | ERp5 insulin aggregation, absorbance 650 nm, 90 min | inhibition, % at 9.99 µM | hit rate 0.05% among 350,000;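 active means mean replicate inhibition above about 25%, with every replicate also reaching it, limit read from the data, passing the limit was not always enough; inconclusive means only one of those two criteria met; inactive means neither criterion met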
Target sequence (Q15084 whole entry, looked up): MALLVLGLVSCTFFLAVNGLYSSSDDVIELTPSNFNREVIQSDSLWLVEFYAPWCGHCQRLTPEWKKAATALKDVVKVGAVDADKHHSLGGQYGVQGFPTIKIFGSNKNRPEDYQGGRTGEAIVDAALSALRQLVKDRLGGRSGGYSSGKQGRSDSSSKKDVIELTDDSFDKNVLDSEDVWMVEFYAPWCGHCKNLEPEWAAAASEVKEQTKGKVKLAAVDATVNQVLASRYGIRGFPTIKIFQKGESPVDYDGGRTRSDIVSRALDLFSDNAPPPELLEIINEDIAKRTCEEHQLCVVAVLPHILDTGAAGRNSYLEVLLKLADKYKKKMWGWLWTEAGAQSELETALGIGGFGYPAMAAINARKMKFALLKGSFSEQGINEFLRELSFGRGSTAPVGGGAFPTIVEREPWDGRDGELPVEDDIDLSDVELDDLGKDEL
PDI inh: blocks human protein disulfide isomerase activity; P07237; hit rate 0.052% among 350,000; PDI insulin aggregation turbidity, A650, 90 min; AID 588391; inhibition, % at 10 µM;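 active means mean inhibition across replicates of 30% or more, whatever share of single replicates reach that level; inconclusive means mean inhibition below 30% while every single replicate reaches 30%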
DENV2 CPE rescue: protects cells from dengue virus 2 cytopathic effect | DENV2-infected cells, cytopathic effect rescue, plate reader | CPE inhibition, % at 9.99 µM | hit rate 1.7% among 350,000 | AID 651640; in the data active means CPE inhibition above about 20%, passing the limit was not always enough; inconclusive means no clear call, values can overlap the other calls; tested in BHK-21 cells
F508del corr: correctors of CFTR F508del function in bronchial epithelial cells; hit rate 0.36% among 350,000; activity (quench increase), % at 7.58 µM; AID 720511; CFBE cells, YFP halide quenching; stimulated with forskolin plus potentiator P3; % fluorescence drop versus neutral controls;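 active means mean added fluorescence quench of at least 8% versus neutral control, with both replicates also reaching 8%; inconclusive means only one of the mean or replicate conditions met; inactive means mean below 8% and not both replicates reaching 8%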;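 further: cells transiently co-express mutant CFTR-F508del with the halide-sensitive YFP; corrector assay measuring rescue of mutant channel to the surface after 24 h compound exposure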
Hits are given with their value; i = inactive; ? = inconclusive; nt = not tested or not shown; ! = not active in a repeat.

SMILES	Cneo AK release	Statin myotox sup	ERp5 inh	PDI inh	DENV2 CPE rescue	F508del corr
Cc1ccccc1-c1ccc([C@H]2[C@H]3CN(S(=O)(=O)c4cn(C)cn4)CCCCN3[C@H]2CO)cc1	i	nt	i	nt	i	i
C[C@@H]1CN([C@H](C)CO)C(=O)Cc2cc(NS(=O)(=O)c3ccc(Cl)cc3)ccc2O[C@H]1CN(C)Cc1ccc(C(=O)Nc2ccccc2N)cc1	nt	nt	i	nt	71.2	i
Cn1c2ccccc2c2nnc(SCC(=O)Nc3ccccc3F)nc21	i	i	i	i	i	i
C[C@H](CO)N1C[C@H](C)[C@@H](CN(C)C(=O)NC2CCCCC2)Oc2c(NS(=O)(=O)c3ccc(Cl)cc3)cccc2C1=O	i	i	i	nt	i	i
C[C@@H]1CN([C@@H](C)CO)C(=O)c2cc(NS(=O)(=O)c3ccc(Cl)cc3)ccc2O[C@@H]1CN(C)Cc1ccc(C(F)(F)F)cc1	nt	nt	nt	nt	nt	9.8
CC(C)NC(=O)N(C)C[C@@H]1Oc2ccc(NS(=O)(=O)c3ccc(F)cc3)cc2CC(=O)N([C@H](C)CO)C[C@H]1C	i	i	i	nt	i	i
C[C@H]1CN([C@@H](C)CO)C(=O)c2cc(NC(=O)c3ccncc3)ccc2O[C@@H]1CN(C)S(=O)(=O)c1ccc(F)cc1	i	i	i	nt	i	i
Cc1ccc(C(=O)C=CC=Cc2ccccc2)cc1	i	i	i	i	i	i
CN1c2ccc(Br)cc2[C@H]2[C@H](CCN2S(=O)(=O)c2cccc(F)c2)[C@H]1CO	i	i	i	nt	118.3	i
Cc1ccc(S(=O)(=O)Nc2ccc3c(c2)C(=O)N([C@H](C)CO)C[C@H](C)[C@@H](CN(C)Cc2ccccc2)O3)cc1	100!	i	i	i	i	i
COc1ccc(O)c(/C=N/NC(=O)c2cccc(N3CCCC3=O)c2)c1	i	i	i	i	i	i
C[C@@H]1CN([C@@H](C)CO)C(=O)c2cccc(NC(=O)Nc3ccc(C(F)(F)F)cc3)c2O[C@H]1CN(C)C(=O)NC1CCCCC1	i	i	i	nt	i	i
O=S1(=O)CCOC[C@H](Cc2ccccc2)N1Cc1cccc(F)c1	i	i	i	i	32	i
COc1ccc(NC(=O)N(C)C[C@H]2Oc3c(NC(=O)C4CCOCC4)cccc3C(=O)N([C@@H](C)CO)C[C@@H]2C)cc1	i	i	i	nt	i	i
Cc1nc2sc(C(c3ccc(Br)cc3)N3CC(C)OC(C)C3)c(O)n2n1 (stereo not drawn)	i	91	nt	i	nt	nt
CCN(CC)c1ccc(/C=N/N2C(=O)c3ccccc3C2=O)cc1	i	i	nt	i	nt	nt
Cc1cccc(NC(=O)CN2CCN(C(=O)CN3C(=O)NC4(CC(C)CC(C)(C)C4)C3=O)CC2)c1C (stereo not drawn)	i	i	i	i	i	8.8
CN(Cc1ccccc1)C(=O)c1ccc(NC(=O)Cc2cccc(NC(=O)C3CCCN(C(=O)CCc4ccccc4)C3)c2)cc1 (stereo not drawn)	i	i	i	i	i	i
CCOc1ccc(NC(=O)C2CCN(S(C)(=O)=O)CC2)cc1	i	i	i	i	i	i
CCCC(CCC(=O)Nc1ccc(C(=O)OC)cc1)C(=O)O (stereo not drawn)	i	i	nt	i	nt	nt
COc1ccc(NC(=O)N(C)C[C@@H]2OCCCC[C@@H](C)Oc3ccc(NC(=O)C4CCCCC4)cc3C(=O)N([C@H](C)CO)C[C@H]2C)cc1	i	nt	i	nt	i	i
CS(=O)(=O)N1C[C@@H]2N[C@H](C1)[C@@H]2c1ccc(-c2ccccc2)cc1	nt	nt	nt	nt	100	i
CCOC(=O)C1CCN(C(C(=O)NC2CCCCC2)c2ccc(OC)cc2)CC1 (stereo not drawn)	i	i	nt	i	nt	nt
CN(C)C(=O)C[C@H]1C[C@H]2c3cc(NS(C)(=O)=O)ccc3O[C@H]2[C@@H](CO)O1	i	i	33	nt	i	i
N#CC1c2ccccc2-c2ccccc2N1C(=O)c1ccccc1 (stereo not drawn)	i	i	i	i	i	11
SMILES	Cneo AK release	Statin myotox sup	ERp5 inh	PDI inh	DENV2 CPE rescue	F508del corr
C[C@H](CO)N1C[C@H](C)[C@@H](CN(C)CC2CC2)Oc2ccc(NS(=O)(=O)c3cn(C)cn3)cc2C1=O	i	i	i	nt	32.7	i
CCCCCC1CC(CC(=O)Nc2ccc([N+](=O)[O-])cc2)C(=O)O1 (stereo not drawn)	nt	nt	i	i	i	nt
C#CCOCCOCCOCCNc1nc(N2CCN(C(=O)[C@H](CCC(=O)O)n3cc(C(N)CC(C)C)nn3)CC2)nc(N2CCN(C(=O)[C@H](Cc3cc4ccccc4[nH]3)n3cc(C(N)CC(C)C)nn3)CC2)n1 (stereo partly drawn)	i	i	nt	36	nt	nt
O=C(Nc1ccc(F)c(Cl)c1)C1CCCN(c2cnccn2)C1 (stereo not drawn)	i	110	i	i	i	i
NC(=O)CC(NC(=O)Cc1ccc(Cl)cc1)c1ccc(NCc2ccccc2)c([N+](=O)[O-])c1 (stereo not drawn)	i	i	i	i	28	i
COCC#Cc1ccc([C@H]2[C@H]3CN(S(=O)(=O)c4ccc(OC)cc4)CCCCN3[C@H]2CO)cc1	i	i	i	nt	44.7	i
CC(C)NC(=O)N(C)C[C@@H]1Oc2ccc(NC(=O)Nc3ccccc3)cc2C(=O)N([C@H](C)CO)C[C@@H]1C	i	i	i	nt	i	i
C[C@H]1CN=C(Nc2ccccc2)N1CCCC1CCCC1	i	i	i	i	58.3	i
CCCC#Cc1ccc([C@H]2[C@@H](CO)N3CCCCN(Cc4cccnc4)C[C@@H]23)cc1	i	i	i	nt	33	i
N#C[C@H]1N[C@H](CO)[C@H]1c1ccc(C#Cc2ccc(F)cc2)cc1	i	i	i	nt	55	i
COC(=O)c1ccc2nc(-c3ccc(F)cc3)c(Cc3ccccc3OC)n2c1	nt	nt	i	nt	49.6	i
COc1cccc(C(=O)c2c(-c3ccccc3)ncc3cc(OC)c(OC)cc23)c1	i	i	i	i	27	i
COCCNC(=O)C[C@H]1CC[C@@H](NC(=O)NC2CCCCC2)[C@H](CO)O1	i	i	i	nt	i	i
C[C@H](CO)N1C[C@H](C)[C@@H](CN(C)Cc2ccccc2)Oc2ccc(NC(=O)Nc3ccccc3)cc2CC1=O	i	i	i	nt	25	i
C[C@H](CO)N1C[C@H](C)[C@@H](CN(C)C(=O)Cc2ccncc2)Oc2cc(C#CC3(O)CCCC3)ccc2S1(=O)=O	nt	i	nt	nt	nt	i
